# Reference: ChEMBL document CHEMBL3085701, “Optimization of novel indole-2-carboxamide inhibitors of neurotropic alphavirus replication” (J Med Chem, 2013)
# Tests used:
# [1] = Therapeutic index, ratio of CC50 for human BE(2)-C cells to IC50 for Western equine encephalitis virus; conditions: read-out: Ratio CC50/IC50
# [2] = Cytotoxicity against human BE(2)-C cells after 18 to 20 hrs by MTT assay; type: cell-based
# [3] = tested on: Western equine encephalitis virus; assay: Antiviral activity against Western equine encephalomyelitis virus infected in human BE(2)-C cells assessed as inhibition of viral RNA replication after 18 to 20 hrs by luciferase reporter gene assay; type: functional, cell-based
# [4] = molecular target: MDR1 (ABCB1, P-glycoprotein) (Homo sapiens, UniProt P08183); assay: Inhibition of human MDR1 expressed in MDCK2 cells assessed as increase of rhodamine 123 uptake at 30 uM up to 240 mins relative to control; type: ADME, cell-based, MDCK-II; conditions: MDCK2 cells expressing human MDR1, probe rhodamine 123
# Chain of MDR1 (ABCB1, P-glycoprotein) (P08183 whole entry): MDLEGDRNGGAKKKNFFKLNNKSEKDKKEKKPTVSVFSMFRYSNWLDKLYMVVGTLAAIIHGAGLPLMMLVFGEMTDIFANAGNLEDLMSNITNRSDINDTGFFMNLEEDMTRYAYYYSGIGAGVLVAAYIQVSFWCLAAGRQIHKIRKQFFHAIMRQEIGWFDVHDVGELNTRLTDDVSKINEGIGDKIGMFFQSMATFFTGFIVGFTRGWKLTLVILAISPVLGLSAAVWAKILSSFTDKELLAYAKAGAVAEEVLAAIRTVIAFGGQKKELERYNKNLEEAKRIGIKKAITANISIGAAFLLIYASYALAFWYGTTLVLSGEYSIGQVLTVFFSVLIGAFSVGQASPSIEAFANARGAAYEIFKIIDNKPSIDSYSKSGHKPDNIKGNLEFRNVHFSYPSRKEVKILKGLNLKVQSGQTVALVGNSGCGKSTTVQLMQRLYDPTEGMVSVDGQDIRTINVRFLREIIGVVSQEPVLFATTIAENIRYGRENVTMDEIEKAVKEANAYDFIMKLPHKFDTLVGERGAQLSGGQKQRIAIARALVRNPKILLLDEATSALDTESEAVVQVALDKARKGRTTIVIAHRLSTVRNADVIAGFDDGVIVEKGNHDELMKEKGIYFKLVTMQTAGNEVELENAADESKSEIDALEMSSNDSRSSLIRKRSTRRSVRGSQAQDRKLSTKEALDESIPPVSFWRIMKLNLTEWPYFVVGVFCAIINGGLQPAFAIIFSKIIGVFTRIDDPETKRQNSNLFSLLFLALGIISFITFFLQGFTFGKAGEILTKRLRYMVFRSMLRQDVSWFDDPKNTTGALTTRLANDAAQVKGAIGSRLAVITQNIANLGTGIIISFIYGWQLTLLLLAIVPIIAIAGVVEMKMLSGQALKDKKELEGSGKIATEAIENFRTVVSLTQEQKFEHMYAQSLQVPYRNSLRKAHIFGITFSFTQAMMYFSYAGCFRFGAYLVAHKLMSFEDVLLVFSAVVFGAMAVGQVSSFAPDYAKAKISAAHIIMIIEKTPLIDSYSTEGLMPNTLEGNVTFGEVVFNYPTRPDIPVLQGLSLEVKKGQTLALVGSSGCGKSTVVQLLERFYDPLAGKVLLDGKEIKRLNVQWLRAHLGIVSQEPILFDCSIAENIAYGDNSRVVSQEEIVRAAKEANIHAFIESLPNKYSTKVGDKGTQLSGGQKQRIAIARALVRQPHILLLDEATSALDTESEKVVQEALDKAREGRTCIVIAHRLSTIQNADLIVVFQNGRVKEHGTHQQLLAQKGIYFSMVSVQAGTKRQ
# How it was run: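 Confluent MDR1-MDCKII cells (human Pgp-transfected) given fresh DMEM with 10 μM rhodamine 123, plus vehicle, tariquidar (5 μM) or compound (30 μM). Uptake at 37°C from 1 to 240 min, stopped by ice-cold PBS washes. Fluorescence read at ex 525/em 560-640 nm. Result expressed as % of same-day tariquidar effect, (Cav−Cveh)*100/(Ctar−Cveh). Triplicates on ≥3 occasions.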
# Plasma [5] = assay: Plasma concentration in C57BL/6 mouse at 20 mg/kg, ip after 12 hrs; type: ADME, organism-based; design: dose 20 mg/kg, route intraperitoneal; conditions: in vivo, BLD = below limit of detection
# How it was run: (§1)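 C57BL/6 female mice given a single IP injection of compound in 2% sterile DMSO/PBS, at the stated dose. Duplicate mice per time point. Blood taken by cardiac puncture into EDTA and plasma separated. Cerebrum harvested after PBS perfusion and flash-frozen. Drug quantified by LC/MS/MS as ng/mL plasma or ng/g brain.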
# [6] = Half life in Balb-C mouse liver microsomes; type: ADME, Microsome
# How it was run: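 Compound incubated with Balb-C mouse liver microsomes, and half-life determined for oxidative metabolism. Values are means of ≥2 independent incubations.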
# Brain [7] = assay: Drug level in C57BL/6 mouse brain at 20 mg/kg, ip after 2 hrs; type: ADME, organism-based; design: dose 20 mg/kg, route intraperitoneal; conditions: in vivo, BLD = below limit of detection
# How it was run: (§2)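 Female C57BL/6 mice were given a single IP dose in 2% sterile DMSO/PBS. At each time point, duplicate mice had blood taken by cardiac puncture. They were then perfused with PBS, and the cerebrum was harvested and flash frozen on dry ice. Brain drug levels were quantified by LC/MS/MS and reported as ng/g; BLQ means below the limit of quantitation.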
# [8] = Kinetic solubility of the compound; type: physicochemical
# [9] = tested on: Western equine encephalitis virus; assay: Antiviral activity against Western equine encephalomyelitis virus infected in human BE(2)-C cells assessed as reduction of viral titer at 25 uM after 24 hrs by plaque reduction assay (reference value: 25.7 +/- 5.2 x 10^6 pfu/ml); type: functional
# [10] = Plasma concentration in C57BL/6 mouse at 20 mg/kg, ip after 2 hrs; type: ADME, organism-based; design: dose 20 mg/kg, route intraperitoneal; how it was run: as §1
# Brain [11] = assay: Drug level in C57BL/6 mouse brain at 20 mg/kg, ip after 12 hrs; type: ADME, organism-based; design: dose 20 mg/kg, route intraperitoneal; conditions: in vivo, BLD = below limit of detection; how it was run: as §2
# [12] = Cytotoxicity against human BE(2)-C cells assessed as cell viability at 25 uM after 24 hrs by MTT assay relative to control; type: cell-based; conditions: read-out: Activity
# Fort Morgan virus = assay: Antiviral activity against Fort Morgan virus infected in human BE(2)-C cells assessed as reduction of viral titer at 25 uM after 24 hrs by plaque reduction assay (reference value: 47.1 +/- 10.5 x 10^6 pfu/ml); type: functional
# [13] = Drug level in C57BL/6 mouse brain at 20 mg/kg, ip after 30 mins; type: ADME, organism-based; design: dose 20 mg/kg, route intraperitoneal; conditions: read-out: Drug uptake; how it was run: as §1
# [14] = Plasma concentration in C57BL/6 mouse at 20 mg/kg, ip after 30 mins; type: ADME, organism-based; design: dose 20 mg/kg, route intraperitoneal; how it was run: as §1
# [15] = Plasma concentration in C57BL/6 mouse at 30 mg/kg, ip after 30 mins; type: ADME, organism-based; design: dose 30 mg/kg, route intraperitoneal; how it was run: as §1
# [16] = Plasma concentration in C57BL/6 mouse at 30 mg/kg, ip after 2 hrs; type: ADME, organism-based; design: dose 30 mg/kg, route intraperitoneal; how it was run: as §1
# Brain [17] = assay: Drug level in C57BL/6 mouse brain at 30 mg/kg, ip after 30 mins; type: ADME, organism-based; design: dose 30 mg/kg, route intraperitoneal; conditions: in vivo, 0.5 h, BLD = below limit of detection; how it was run: as §2
# Brain [18] = assay: Drug level in C57BL/6 mouse brain at 30 mg/kg, ip after 2 hrs; type: ADME, organism-based; design: dose 30 mg/kg, route intraperitoneal; conditions: in vivo, BLD = below limit of detection; how it was run: as §2
# Plasma [19] = assay: (§3) Plasma concentration in C57BL/6 mouse at 30 mg/kg, ip after 12 hrs; type: ADME, organism-based; design: dose 30 mg/kg, route intraperitoneal; conditions: mouse, in vivo, 12 h, BLD = below limit of detection; how it was run: as §1
# Brain [20] = assay: Drug level in C57BL/6 mouse brain at 30 mg/kg, ip after 12 hrs; type: ADME, organism-based; design: dose 30 mg/kg, route intraperitoneal; conditions: in vivo, BLD = below limit of detection; how it was run: as §2
# [21] = as §3; type: ADME, organism-based; design: dose 30 mg/kg, route intraperitoneal; conditions: C57BL/6, mouse, plasma; how it was run: as §1
Structure (SMILES),CC50 ([2]; be(2)-c) [µM],IC50 [3] [µM],"inhibition at 4 h, 30 µM [4] [%]",t1/2 [6] [min],Kinetic_solubility [8] [µM],Activity [9] [×10⁶ PFU/ml],CC50 ([2]; BE(2)-C cells) [µM],"viability at 24 h, 25 µM [12] [%]",Activity (Fort Morgan virus) [×10⁶ PFU/ml],concentration at 0.5 h [15] [ng/mL],concentration at 2 h [16] [ng/mL],Drug uptake (Brain [17]),Drug uptake (Brain [18]),Drug uptake (Brain [20]),further results
O=C(NCCc1ccncc1)C1CCN(C(=O)c2cc3ccccc3n2Cc2c(F)cccc2F)CC1,34.5,1.3,28.5,,,,,,,,,,,,selectivity ratio [1]: 50
O=C(NCCc1ccncc1)C1CCN(C(=O)c2cccn2Cc2ccc(Cl)cc2)CC1,,0.7,-1.2,2.9,125,4.9,> 100,59.1,23.8,,,,,,Cp (Plasma [5]): BLD; Drug uptake (Brain [7]): BLD; concentration at 2 h [10]: 5 ng/mL; Drug uptake (Brain [11]): BLD; concentration at 0.5 h [13]: 19 ng/g; concentration at 0.5 h [14]: 124 ng/mL
C[C@@H](NC(=O)C1CCN(C(=O)c2cc3ccccc3n2Cc2ccc(Cl)cc2)CC1)c1ccccc1,,6.5,24.4,2.1,8,8.8,> 100,36.7,39.3,10,30,BLD,BLD,BLD,Cp (Plasma [19]): BLD
O=C(NCCc1ccncc1)C1CCN(C(=O)c2cc3ccccc3n2Cc2ccc(Cl)cc2)CC1,49.9,0.5,30.9,11.5,31,0.5,,60.7,4.9,59,79,BLD,BLD,BLD,concentration at 12 h [21]: 23 ng/mL
